{"data": "Measured values collected from several papers", "read-out": "cell growth or viability"}
{"Compound": "O=C(Nc1ccc(OC(F)(F)F)cc1)Nc1cccc(C(=O)Nc2ccc3[nH]ncc3c2)c1", "cell line": "KM12", "technique": "ATP luminescence", "time": "72 h", "measurement": "IC50", "value": "43.3 µM"}
{"Compound": "Cn1cc(-c2cc(N3CCCCS3(=O)=O)ccc2Oc2ccc(F)cc2F)c2c(F)c[nH]c2c1=O", "cell line": "MOLM-14", "technique": "CCK-8", "time": "72 h", "measurement": "GI50", "value": "0.0081 µM"}
{"Compound": "O=C(Nc1ccc(F)cc1)Nc1cccc(C(=O)Nc2ccc3[nH]ncc3c2)c1", "cell line": "KM12", "technique": "ATP luminescence", "time": "72 h", "measurement": "IC50", "value": "40.3 µM"}
{"Compound": "COc1ccc2c(c1)C(=NNc1nnc(Cc3ccccc3)c3ccccc13)C(=O)N2", "cell line": "ZR75", "tested at": "30 µM", "measurement": "inhibition", "value": "30.9%"}
{"Compound": "O=C1Nc2ccc(F)cc2/C1=N/NC(=O)c1cc2ccccc2[nH]1", "cell line": "ZR75", "tested at": "30 µM", "measurement": "inhibition", "value": "40%"}
{"Compound": "CCN(CC)CCNC(=O)c1c(C)[nH]c(/C=C2\\C(=O)Nc3ccc(F)cc32)c1C", "cell line": "ZR75", "tested at": "30 µM", "measurement": "inhibition", "value": "90.7%"}
{"Compound": "Cc1ccc(C(CS(=O)(=O)c2ccccc2)=NN=C2N=C(c3ccc(Br)cc3)CS2)cc1", "cell line": "WM 266-4", "technique": "MTT", "tested at": "25 µM", "time": "48 h", "measurement": "viability", "value": "42.1%"}
{"Compound": "CN1CCN(c2ccc(C(=O)Nc3n[nH]c4ccc(Cc5cc(F)cc(F)c5)cc34)c(NC3CCOCC3)c2)CC1", "cell line": "KM12", "technique": "ATP luminescence", "time": "72 h", "measurement": "IC50", "value": "23.6 µM"}
{"Compound": "Cc1ccc(C(CS(=O)(=O)c2ccccc2)=NNC2=NC(=O)C(=NNc3ccccc3)S2)cc1", "cell line": "WM 266-4", "technique": "MTT", "tested at": "100 µM", "time": "48 h", "measurement": "viability", "value": "35.7%"}
{"Compound": "Cc1ccc2c(c1)C(=NNc1nc3ccccc3n(C)c1=O)C(=O)N2", "cell line": "ZR75", "tested at": "30 µM", "measurement": "inhibition", "value": "71%"}
{"Compound": "O=C1Nc2ccc(Cl)cc2/C1=N/NC(=O)c1cc2ccccc2[nH]1", "cell line": "ZR75", "tested at": "30 µM", "measurement": "inhibition", "value": "53.9%"}
{"Compound": "Cc1ccc2c(c1)C(=NNc1nnc(Cc3ccccc3)c3ccccc13)C(=O)N2", "cell line": "ZR75", "tested at": "30 µM", "measurement": "inhibition", "value": "69.6%"}
{"Compound": "CN1C(=O)/C(=N\\NC(=O)c2cc3ccccc3[nH]2)c2ccccc21", "cell line": "ZR75", "tested at": "30 µM", "measurement": "inhibition", "value": "73.1%"}
{"Compound": "COc1ccc(-c2nc(NN=C3C(=O)Nc4ccc(Br)cc43)c3ccccc3n2)cc1OC", "cell line": "ZR75", "tested at": "10 µM", "measurement": "inhibition", "value": "78.8%"}
{"Compound": "CN1C(=O)/C(=N\\NC(=O)c2cc3ccccc3[nH]2)c2cc(Br)ccc21", "cell line": "ZR75", "tested at": "30 µM", "measurement": "inhibition", "value": "90.2%"}
{"Compound": "CC#CC(=O)N1CC[C@@H](n2cc(-c3ccc(Oc4c(F)cccc4F)cc3)c3c(N)n[nH]c(=O)c32)C1", "cell line": "JeKo-1", "technique": "ATP luminescence", "time": "72 h", "measurement": "GI50", "value": "4.88 µM"}
{"Compound": "CC(C)(C)c1nc(-c2cccc(NS(=O)(=O)c3c(F)cccc3F)c2F)c(-c2ccnc(N)n2)s1", "cell line": "WM 266-4", "technique": "MTT", "tested at": "25 µM", "time": "48 h", "measurement": "viability", "value": "47.7%"}
{"Compound": "S=C([S][Au-][P+](CCCCCC[P+]([Au-][S]C(=S)n1cccn1)(c1ccccc1)c1ccccc1)(c1ccccc1)c1ccccc1)n1cccn1", "cell line": "KM12", "measurement": "GI50", "value": "0.434 µM"}
{"Compound": "COc1ccc2c(c1)/C(=N/NC(=O)c1cc3ccccc3[nH]1)C(=O)N2", "cell line": "ZR75", "tested at": "30 µM", "measurement": "inhibition", "value": "65.9%"}
{"Compound": "C=CC(=O)N1CCC[C@@H](n2nc(-c3ccc(Oc4ccccc4)cc3)c3c(N)ncnc32)C1", "cell line": "KMS-12-BM", "time": "48 h", "measurement": "GI50", "value": "> 10 µM"}
{"Compound": "Cn1c(=O)c(NN=C2C(=O)Nc3ccc(Cl)cc32)nc2ccccc21", "cell line": "ZR75", "tested at": "30 µM", "measurement": "inhibition", "value": "29.8%"}
{"Compound": "CNC(=O)c1cc(Oc2ccc(NC(=O)Nc3ccc(Cl)c(C(F)(F)F)c3)cc2)ccn1", "cell line": "WM 266-4", "technique": "MTT", "tested at": "6.3 µM", "time": "48 h", "measurement": "viability", "value": "50.7%"}
{"Compound": "O=C1Nc2ccccc2C1=NNc1nnc(Cc2ccccc2)c2ccccc12", "cell line": "ZR75", "tested at": "30 µM", "measurement": "inhibition", "value": "54.3%"}
{"Compound": "CN1C(=O)/C(=N\\NC(=O)c2cc3ccccc3[nH]2)c2cc(F)ccc21", "cell line": "ZR75", "tested at": "30 µM", "measurement": "inhibition", "value": "78.8%"}
{"Compound": "NC(=S)NN=C(CS(=O)(=O)c1ccccc1)c1ccc(F)cc1", "cell line": "WM 266-4", "technique": "MTT", "tested at": "100 µM", "time": "48 h", "measurement": "viability", "value": "24.4%"}
{"Compound": "COc1ccc(-c2nc(NN=C3C(=O)Nc4ccc(F)cc43)c3ccccc3n2)cc1OC", "cell line": "ZR75", "tested at": "30 µM", "measurement": "inhibition", "value": "26.5%"}
{"Compound": "Cc1ccc(C(CS(=O)(=O)c2ccccc2)=NNc2nc(-c3ccc(OCCCCOc4ccc(-c5csc(NN=C(CS(=O)(=O)c6ccccc6)c6ccc(C)cc6)n5)cc4)cc3)cs2)cc1", "cell line": "WM 266-4", "technique": "MTT", "tested at": "0.4 µM", "time": "48 h", "measurement": "viability", "value": "77%"}
{"Compound": "COc1cccc(Oc2ccccc2NC(=O)CNC(=O)c2cccc3ccccc23)c1", "cell line": "SR", "technique": "SRB", "time": "48 h", "measurement": "GI50", "value": "0.115 µM"}
